Measured values published in ChEMBL document CHEMBL1166014, “Targeting efflux pumps-In vitro investigations with acridone derivatives and identification of a lead molecule for MDR modulation” (Bioorg Med Chem, 2010).
≈ marks a conversion by molar mass, not a printed value. Calls of active or inactive are those of the source. The rule behind the calls is not given here.

Tests used:
Candida albicans [1] = test: Antifungal activity at Candida albicans CAI4 after 48 hrs by ELISA; assay type: functional; conditions: CAI4, 48 h
Method in brief: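 Broth microdilution; CAI4 streaked on YEPD, 30 °C 24 h; compounds serially diluted twofold in YEPD, solvent diluted alongside; growth control column; 30 °C 48 h; OD600 on plate reader; MIC80 = concentration giving 80% growth inhibition vs no-compound growth.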

ATP = test: Binding affinity to ATP at 50 uM in HEPES buffer of pH 7.2 by spectrophotometry
Method in brief: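 UV-vis titration: compound held constant at 50 µM in HEPES pH 7.2, titrated with NaATP (from 10^-2 M stock) over 0–3 equiv; absorbance change followed; binding constant from Benesi–Hildebrand plot.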

[2] = Binding affinity to Mg2+ at 100 uM in HEPES buffer of pH 7.2 by spectrophotometry
Method in brief: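 Compound at 10^-4 M in 10^-2 M HEPES pH 7.2 titrated with Mg²⁺ (0–0.5 × 10^-4 M); absorbance changes at 270–310, 390–415 and 320–340 nm monitored; binding constant by Benesi–Hildebrand equation.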

[3] = Binding affinity to P-gp at 5 uM after 30 mins by spectrophotometry
Method in brief: (§1)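 P-gp vesicles from DC-3F/ADX MDR cells; basal MgATP hydrolysis measured by PK/LDH-coupled NADH oxidation (PEP, NADH), with non-specific ATPase inhibitor; vesicles 5 min at 37 °C, compound added (final 0.05, 0.5, 5 µM) 5 min, MgATP then 20 min at 37 °C; A340 read twice 20 min apart; triplicate; verapamil, vinblastine, progesterone references.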

[4] = Binding affinity to P-gp at 0.5 uM after 30 mins by spectrophotometry; method in brief: as §1
[5] = Binding affinity to P-gp at 0.05 uM after 30 mins by spectrophotometry; method in brief: as §1
[6] = Binding affinity to P-gp assessed as increase in basal protein activity at 0.05 uM after 30 mins by spectrophotometry; method in brief: as §1
[7] = Binding affinity to P-gp assessed as increase in basal protein activity at 5 uM after 30 mins by spectrophotometry; method in brief: as §1
[8] = Binding affinity to P-gp assessed as increase in basal protein activity at 0.5 uM after 30 mins by spectrophotometry; method in brief: as §1
Candida albicans [9] = test: Effect of membrane integrity of Candida albicans CAI4 at 800 ug/ml after 48 hrs by spot assay in presence of 300 ug/ml congo red; assay type: functional, organism-based
Method in brief: (§2)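 Spot assay on YEPD-agar plates containing compound (with Congo red or calcofluor white where applicable); solvent (MeOH/DMSO 1:1) and YEPD-only control plates; CAI4 primary culture 16 h, secondary 5 h at 30 °C from 4% inoculum, diluted in 0.9% saline; 10⁵ to 10⁰ cells spotted; 30 °C 48 h, growth scored.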

[10] = target: Multidrug resistance protein CDR1 (Candida albicans) (UniProt P43071); test: Modulation of CDR1-mediated rhodamine 6G accumulation in Candida albicans CAI4 assessed as inhibition of fungal growth at 800 ug/ml after 48 hrs by spot assay
Method in brief: (§3)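 Spot assay: CAI4 grown in YEPD at 30 °C (16 h primary, 5 h secondary), diluted in 0.9% saline and spotted as 10⁵–10⁰ cells on YEPD agar containing compound plus R6G; solvent (MeOH/DMSO 1:1) and YEPD-only control plates; growth scored after 48 h at 30 °C.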

[11] = target: T1, Multidrug resistance protein CDR2 (Candida albicans (strain SC5314 / ATCC MYA-2876) (Yeast)) (UniProt P78595); test: Modulation of CDR2-mediated rhodamine 6G accumulation in Candida albicans CAI4 assessed as increase in R6G influx at 800 ug/ml after 180 mins by spectrofluorimetry
T1 sequence (whole entry): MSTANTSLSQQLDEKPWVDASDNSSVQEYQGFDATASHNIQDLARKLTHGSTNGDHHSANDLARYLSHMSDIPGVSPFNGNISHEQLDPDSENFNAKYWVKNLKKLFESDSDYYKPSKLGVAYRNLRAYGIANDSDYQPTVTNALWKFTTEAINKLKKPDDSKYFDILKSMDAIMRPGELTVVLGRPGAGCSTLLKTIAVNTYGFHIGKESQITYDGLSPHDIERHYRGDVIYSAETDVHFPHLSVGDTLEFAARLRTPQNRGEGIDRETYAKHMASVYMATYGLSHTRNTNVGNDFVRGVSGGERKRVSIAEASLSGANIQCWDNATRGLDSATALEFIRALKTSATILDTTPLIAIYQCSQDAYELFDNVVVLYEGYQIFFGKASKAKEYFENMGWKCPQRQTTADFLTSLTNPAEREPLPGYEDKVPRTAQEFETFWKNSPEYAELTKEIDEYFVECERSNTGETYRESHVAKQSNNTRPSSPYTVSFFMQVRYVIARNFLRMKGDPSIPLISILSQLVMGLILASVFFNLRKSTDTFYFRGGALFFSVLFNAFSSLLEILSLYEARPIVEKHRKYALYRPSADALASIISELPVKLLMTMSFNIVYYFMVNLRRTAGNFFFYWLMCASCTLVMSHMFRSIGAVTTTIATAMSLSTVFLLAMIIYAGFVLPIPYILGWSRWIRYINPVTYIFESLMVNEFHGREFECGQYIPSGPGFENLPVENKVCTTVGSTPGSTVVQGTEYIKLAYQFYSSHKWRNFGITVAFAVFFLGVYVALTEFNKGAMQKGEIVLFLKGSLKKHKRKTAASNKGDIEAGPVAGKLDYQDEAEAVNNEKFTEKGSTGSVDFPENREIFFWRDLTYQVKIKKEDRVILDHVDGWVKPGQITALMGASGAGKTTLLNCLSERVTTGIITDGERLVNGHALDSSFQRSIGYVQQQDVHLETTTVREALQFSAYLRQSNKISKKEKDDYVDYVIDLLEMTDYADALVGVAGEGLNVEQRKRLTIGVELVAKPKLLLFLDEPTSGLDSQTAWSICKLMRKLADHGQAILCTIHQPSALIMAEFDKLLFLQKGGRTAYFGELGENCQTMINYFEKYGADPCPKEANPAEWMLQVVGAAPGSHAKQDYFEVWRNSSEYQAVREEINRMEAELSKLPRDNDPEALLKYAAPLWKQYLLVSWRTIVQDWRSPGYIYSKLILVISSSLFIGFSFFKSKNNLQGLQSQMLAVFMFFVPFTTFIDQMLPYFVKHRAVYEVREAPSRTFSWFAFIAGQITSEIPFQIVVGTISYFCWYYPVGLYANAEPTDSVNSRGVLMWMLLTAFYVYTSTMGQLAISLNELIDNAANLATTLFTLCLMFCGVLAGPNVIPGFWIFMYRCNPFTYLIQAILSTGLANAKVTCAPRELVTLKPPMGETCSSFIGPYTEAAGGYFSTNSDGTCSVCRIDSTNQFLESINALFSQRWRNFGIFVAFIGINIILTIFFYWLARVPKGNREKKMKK
Method in brief: (§4)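 C. albicans CAI4 secondary culture (YEPD, 30 °C, ~5 h) washed in PBS, 2% suspension in PBS with 2 mM 2-deoxyglucose rocked 2 h; compound added at 800 µg/ml (MeOH/DMSO 1:1 solvent control), then R6G; aliquots over 0–180 min centrifuged, R6G left in supernatant measured as OD527.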

Candida albicans [12] = test: Antifungal activity at Candida albicans CAI4 assessed as inhibition of fungal growth at 1 mg/ml after 48 hrs by spot assay; assay type: functional, organism-based; method in brief: as §2
[13] = target: T1, Multidrug resistance protein CDR2 (Candida albicans (strain SC5314 / ATCC MYA-2876) (Yeast)); test: Modulation of CDR2-mediated rhodamine 6G accumulation in Candida albicans CAI4 assessed as inhibition of fungal growth at 800 ug/ml after 48 hrs by spot assay; method in brief: as §3
[14] = target: Multidrug resistance protein CDR1 (Candida albicans) (UniProt P43071); test: Modulation of CDR1-mediated rhodamine 6G accumulation in Candida albicans CAI4 assessed as increase in R6G influx at 800 ug/ml after 180 mins by spectrofluorimetry; method in brief: as §4
Candida albicans [15] = test: Antifungal activity at Candida albicans CAI4 assessed as reduction in colony formation at 0.9 mg/ml after 48 hrs by spot assay; assay type: functional, organism-based; method in brief: as §2
Candida albicans [16] = test: Antifungal activity at Candida albicans CAI4 assessed as reduction in colony formation at 1 mg/ml after 48 hrs by spot assay; assay type: functional, organism-based; method in brief: as §2
[17] = target: Multidrug resistance protein CDR1 (Candida albicans) (UniProt P43071); test: Inhibition of CDR1-mediated efflux of rhodamine 6G in Candida albicans CAI4 at 800 ug/ml up to 60 mins by spectrofluorimetry in presence of 2 mM 2-deoxyglucose treated for 2 hrs before compound addition
Method in brief: (§5)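 C. albicans CAI4 secondary culture (YEPD, 30 °C, ~5 h) washed in PBS, 2% cell suspension de-energised with 2 mM 2-deoxyglucose on rocker 2 h; R6G loaded, cells pelleted, washed, resuspended in PBS with or without 2% glucose; compound at 800 µg/ml with MeOH/DMSO 1:1 solvent control; supernatant R6G fluorescence read (ex 529, em 553 nm) over time.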

Candida albicans [18] = test: Effect of membrane integrity of Candida albicans CAI4 at 800 ug/ml after 48 hrs by spot assay in presence of 300 ug/ml calcofluor white; assay type: functional, organism-based; method in brief: as §2
Candida albicans [19] = test: Antifungal activity at Candida albicans CAI4 assessed as inhibition of fungal growth at 0.9 mg/ml after 48 hrs by spot assay; assay type: functional, organism-based; method in brief: as §2
[20] = target: T1, Multidrug resistance protein CDR2 (Candida albicans (strain SC5314 / ATCC MYA-2876) (Yeast)); test: Inhibition of CDR2-mediated efflux of rhodamine 6G in Candida albicans CAI4 at 800 ug/ml up to 60 mins by spectrofluorimetry in presence of 2 mM 2-deoxyglucose treated for 2 hrs before compound addition; method in brief: as §5
[21] = Partition coefficient, log P of the compound; assay type: physicochemical; conditions: octanol/water

Chain of Multidrug resistance protein CDR1 (Candida albicans) (P43071 whole entry, looked up): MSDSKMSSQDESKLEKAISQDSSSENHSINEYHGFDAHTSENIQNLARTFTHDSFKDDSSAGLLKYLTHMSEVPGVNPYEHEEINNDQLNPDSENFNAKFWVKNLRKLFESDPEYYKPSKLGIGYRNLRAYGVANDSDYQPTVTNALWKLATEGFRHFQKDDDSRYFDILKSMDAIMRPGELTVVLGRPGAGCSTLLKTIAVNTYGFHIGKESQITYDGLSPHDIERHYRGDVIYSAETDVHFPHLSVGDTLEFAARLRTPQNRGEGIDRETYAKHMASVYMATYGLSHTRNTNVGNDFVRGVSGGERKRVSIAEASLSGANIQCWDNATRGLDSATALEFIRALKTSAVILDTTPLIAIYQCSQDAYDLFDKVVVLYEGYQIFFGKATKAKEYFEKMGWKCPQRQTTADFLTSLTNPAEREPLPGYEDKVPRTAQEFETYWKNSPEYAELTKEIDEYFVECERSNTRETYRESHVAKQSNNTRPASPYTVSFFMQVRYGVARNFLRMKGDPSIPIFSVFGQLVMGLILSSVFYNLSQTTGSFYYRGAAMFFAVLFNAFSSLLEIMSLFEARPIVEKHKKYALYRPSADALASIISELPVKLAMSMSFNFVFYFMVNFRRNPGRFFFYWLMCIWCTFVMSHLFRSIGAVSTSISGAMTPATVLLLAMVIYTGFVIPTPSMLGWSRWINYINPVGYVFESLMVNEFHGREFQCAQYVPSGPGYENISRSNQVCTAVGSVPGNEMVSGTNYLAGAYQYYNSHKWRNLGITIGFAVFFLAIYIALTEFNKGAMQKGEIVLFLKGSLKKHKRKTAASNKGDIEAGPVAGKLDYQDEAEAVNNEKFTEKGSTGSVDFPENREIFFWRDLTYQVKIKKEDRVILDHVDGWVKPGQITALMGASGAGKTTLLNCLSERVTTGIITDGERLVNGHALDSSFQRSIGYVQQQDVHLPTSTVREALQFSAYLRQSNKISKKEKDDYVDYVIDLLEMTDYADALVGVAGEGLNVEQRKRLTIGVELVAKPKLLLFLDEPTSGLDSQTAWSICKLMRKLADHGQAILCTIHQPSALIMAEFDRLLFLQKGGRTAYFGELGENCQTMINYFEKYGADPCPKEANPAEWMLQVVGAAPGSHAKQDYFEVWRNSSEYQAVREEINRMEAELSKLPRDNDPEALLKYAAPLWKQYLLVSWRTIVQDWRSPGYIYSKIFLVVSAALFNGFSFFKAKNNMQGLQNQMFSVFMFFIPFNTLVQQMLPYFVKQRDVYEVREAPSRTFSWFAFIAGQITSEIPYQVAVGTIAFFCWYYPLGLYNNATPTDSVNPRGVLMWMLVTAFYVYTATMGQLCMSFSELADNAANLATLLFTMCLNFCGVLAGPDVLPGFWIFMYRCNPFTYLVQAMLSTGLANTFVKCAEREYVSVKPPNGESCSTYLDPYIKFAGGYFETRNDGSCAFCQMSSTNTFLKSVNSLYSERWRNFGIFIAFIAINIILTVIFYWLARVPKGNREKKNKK

SMILES	MIC80 (Candida albicans [1]) [µg/mL]	Ka (ATP)	Ka [2] [×10⁵ /M]	RBA [3]	RBA [4]	RBA [5]	Activity [6] [%]	Activity [7] [%]	Activity [8] [%]	further results
CC(C)N(CC(O)Cn1c2ccccc2c(=O)c2cccc(Cl)c21)C(C)C (stereo unspecified)	> 3000	1.42 ×10⁵ /M	2.2							
O=c1c2ccccc2n(CC(O)CN2CCCCC2)c2c(Cl)cccc12 (stereo unspecified)	> 3000	5 ×10⁵ /M	1.48							
CC(=O)[C@H]1CC[C@H]2[C@@H]3CCC4=CC(=O)CC[C@]4(C)[C@H]3CC[C@]12C				1.42	1.11	1				
O=c1c2ccccc2n(CC(O)CN2CCCC2)c2c(Cl)cccc12 (stereo unspecified)	> 3000	6.57 ×10⁵ /M	0.95							
CCN(CC)CC(O)Cn1c2ccccc2c(=O)c2cccc(C(=O)O)c21 (stereo unspecified)		inactive	7.74	2.12	1.7	1.65	65	112	70	
CCN(CC)CC(O)Cn1c2ccccc2c(=O)c2cccc(Cl)c21 (stereo unspecified)	1500 (≈ 4.18 mM)	7.9 ×10⁵ /M	0.39							
O=C(O)c1cccc2c(=O)c3ccccc3n(CC(O)CN3CCCC3)c12 (stereo unspecified)	781 (≈ 2.13 mM)	inactive	1.5	2	1.85	1.6	60	100	85	inhibition (Candida albicans [9]): inactive; inhibition [10]: Active; inhibition [11]: Active; inhibition (Candida albicans [12]): inactive; inhibition [13]: Active; inhibition [14]: Active; inhibition (Candida albicans [15]): Active; inhibition (Candida albicans [16]): Active; inhibition [17]: Active; inhibition (Candida albicans [18]): inactive; inhibition (Candida albicans [19]): inactive; inhibition [20]: Active
O=C(O)c1cccc2c(=O)c3ccccc3n(CC(O)CN3CCCCC3)c12 (stereo unspecified)		inactive	19.7	2.44	1.66	1.57	57	144	66	
CC(C)N(CC(O)Cn1c2ccccc2c(=O)c2cccc(C(=O)O)c21)C(C)C (stereo unspecified)		inactive	2	2.05	1.6	1.53	53	105	60	
O=c1c2ccccc2n(CC(O)CN2CCC(N3CCCCC3)CC2)c2c(Cl)cccc12 (stereo unspecified)	> 3000	11 ×10⁵ /M	18.6							
CC[C@]1(O)C[C@@H]2CN(CCc3c([nH]c4ccccc34)[C@@](C(=O)OC)(c3cc4c(cc3OC)N(C)[C@H]3[C@@](O)(C(=O)OC)[C@H](OC(C)=O)[C@]5(CC)C=CCN6CC[C@]43[C@@H]65)C2)C1				1.21	1.37	0.98				
COc1ccc(CCN(C)CCCC(C#N)(c2ccc(OC)c(OC)c2)C(C)C)cc1OC (stereo unspecified)				2.8	2.01	1.11				
O=c1c2ccccc2n(CC(O)CN2CCOCC2)c2c(Cl)cccc12 (stereo unspecified)	> 3000	4.08 ×10⁵ /M	17.1							
O=C(O)c1cccc2c(=O)c3ccccc3n(CC(O)CN3CCOCC3)c12 (stereo unspecified)		inactive	3.82	2.66	2	1.63	63	166	100	logP [21]: 0.6
